# Source: ChEMBL document CHEMBL3232910, “Synthesis and evaluation of several oleanolic acid glycoconjugates as protein tyrosine phosphatase 1B inhibitors” (Eur J Med Chem, 2014)
# pIC50: −log10 of the molar value.
# Key:
# [1] = molecular target: T1, Tyrosine-protein phosphatase non-receptor type 1 (Homo sapiens, UniProt P18031); assay: Inhibition of recombinant PTP1B (unknown origin) using p-nitrophenyl phosphate as substrate assessed as inhibition of release of p-nitrophenol preincubated for 10 mins measured before substrate addition after 30 mins by spectrophotometry
# T1 sequence (P18031 whole entry): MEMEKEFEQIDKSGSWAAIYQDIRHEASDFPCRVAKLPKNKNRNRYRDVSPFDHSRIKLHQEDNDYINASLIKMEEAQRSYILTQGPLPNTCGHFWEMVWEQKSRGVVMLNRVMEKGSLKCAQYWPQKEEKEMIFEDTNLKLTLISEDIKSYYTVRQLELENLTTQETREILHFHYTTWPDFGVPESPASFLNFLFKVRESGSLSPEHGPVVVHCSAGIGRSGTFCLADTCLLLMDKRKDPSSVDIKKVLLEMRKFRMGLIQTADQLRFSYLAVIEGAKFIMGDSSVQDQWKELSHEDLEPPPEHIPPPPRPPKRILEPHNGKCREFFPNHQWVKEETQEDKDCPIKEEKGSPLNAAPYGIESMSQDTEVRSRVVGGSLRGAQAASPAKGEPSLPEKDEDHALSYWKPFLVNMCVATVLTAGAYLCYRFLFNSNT
# In short: (§1)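 Enzyme diluted in 25 mM HEPES, 50 mM NaCl, 2.5 mM EDTA, 0.1% BSA, pH 7.2. Inhibitor in DMSO was preincubated with enzyme in 50 mM HEPES, 2.5 mM EDTA, pH 7.0 at 37 C for 10 min. pNPP was then added, 30 min at 37 C, stopped with 2 M Na2CO3, A405 read.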
# [2] = molecular target: T2, Tyrosine-protein phosphatase non-receptor type 2 (Homo sapiens, UniProt P17706); assay: Inhibition of TCPTP (unknown origin) using p-nitrophenyl phosphate as substrate assessed as inhibition of release of p-nitrophenol preincubated for 10 mins measured before substrate addition after 30 mins by spectrophotometry; in short: as §1
# T2 sequence (P17706 whole entry): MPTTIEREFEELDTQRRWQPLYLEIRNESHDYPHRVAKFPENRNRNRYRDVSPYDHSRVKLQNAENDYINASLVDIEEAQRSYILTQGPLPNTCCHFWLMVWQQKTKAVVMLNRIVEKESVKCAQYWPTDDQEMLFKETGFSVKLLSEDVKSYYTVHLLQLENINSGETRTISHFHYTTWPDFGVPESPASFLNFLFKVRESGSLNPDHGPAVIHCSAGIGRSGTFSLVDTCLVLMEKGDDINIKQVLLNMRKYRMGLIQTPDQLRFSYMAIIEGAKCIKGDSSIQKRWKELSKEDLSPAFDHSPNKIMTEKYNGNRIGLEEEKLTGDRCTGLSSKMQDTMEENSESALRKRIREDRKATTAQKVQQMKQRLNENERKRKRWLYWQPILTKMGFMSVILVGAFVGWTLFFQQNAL
# Homo sapiens = species on record: Homo sapiens; assay: Selectivity ratio of IC50 for TCPTP (unknown origin) to IC50 for recombinant PTP1B (unknown origin)
# In short: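 Ratio of TCPTP IC50 to PTP1B IC50. Both come from the same pNPP hydrolysis assay: 10 min preincubation at 37 C in 50 mM HEPES, 2.5 mM EDTA, pH 7.0, 30 min reaction, Na2CO3 quench, A405. IC50 from 4-parameter logistic fits.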
# [3] = molecular target: T3, Tyrosine-protein phosphatase non-receptor type 1 (Homo sapiens) (UniProt P18031); assay: Inhibition of recombinant PTP1B (unknown origin) using p-nitrophenyl phosphate as substrate assessed as inhibition of release of p-nitrophenol preincubated for 10 mins measured before substrate addition at 10 ug/ml after 30 mins by spectrophotometry
# T3 sequence (whole entry): T1 sequence (P18031 whole entry)
Compound,pIC50 [1],pIC50 [2],Ratio IC50 (Homo sapiens),inhibition [3] [%]
CC1(C)CC[C@]2(C(=O)O[C@@H]3O[C@H](CNC(=O)c4ccccc4C(=O)O)[C@@H](O)[C@H](O)[C@H]3O)CC[C@]3(C)C(=CC[C@@H]4[C@@]5(C)CC[C@H](O[C@@H]6O[C@H](CO)[C@@H](O[C@@H]7O[C@H](CO)[C@@H](O)[C@H](O)[C@H]7O)[C@H](O)[C@H]6O)C(C)(C)[C@@H]5CC[C@]43C)[C@@H]2C1,6.11,5.67,2.8,> 54.7
CC1(C)CC[C@]2(C(=O)O[C@@H]3O[C@H](CNC(=O)c4ccccc4C(=O)O)[C@@H](O)[C@H](O)[C@H]3O)CC[C@]3(C)C(=CC[C@@H]4[C@@]5(C)CC[C@H](O[C@@H]6O[C@H](CO)[C@@H](O[C@@H]7O[C@H](CO)[C@H](O)[C@H](O)[C@H]7O)[C@H](O)[C@H]6O)C(C)(C)[C@@H]5CC[C@]43C)[C@@H]2C1,5.99,5.39,4,> 54.7
CC1(C)CC[C@]2(C(=O)O[C@@H]3O[C@H](CNC(=O)c4ccccc4C(=O)O)[C@@H](O)[C@H](O)[C@H]3O)CC[C@]3(C)C(=CC[C@@H]4[C@@]5(C)CC[C@H](O[C@@H]6O[C@H](CO[C@@H]7O[C@H](CO)[C@@H](O)[C@H](O)[C@H]7O)[C@@H](O)[C@H](O)[C@H]6O)C(C)(C)[C@@H]5CC[C@]43C)[C@@H]2C1,5.51,5.53,1,> 54.7
C[C@@H]1O[C@@H](O[C@H]2CC[C@]3(C)[C@H]4CC=C5[C@@H]6CC(C)(C)CC[C@]6(C(=O)O[C@@H]6O[C@H](CNC(=O)c7ccccc7C(=O)O)[C@@H](O)[C@H](O)[C@H]6O)CC[C@@]5(C)[C@]4(C)CC[C@H]3C2(C)C)[C@@H](O)[C@H](O)[C@@H]1O,4.98,5.06,0.8,> 54.7
CC1(C)CC[C@]2(C(=O)O[C@@H]3O[C@H](CNC(=O)c4ccccc4C(=O)O)[C@@H](O)[C@H](O)[C@H]3O)CC[C@]3(C)C(=CC[C@@H]4[C@@]5(C)CC[C@H](O[C@@H]6OC[C@@H](O)[C@H](O)[C@H]6O)C(C)(C)[C@@H]5CC[C@]43C)[C@@H]2C1,4.78,4.81,0.9,> 54.7
CC1(C)CC[C@]2(C(=O)O[C@@H]3O[C@H](CNC(=O)c4ccccc4C(=O)O)[C@@H](O)[C@H](O)[C@H]3O)CC[C@]3(C)C(=CC[C@@H]4[C@@]5(C)CC[C@H](O[C@H]6O[C@H](CO)[C@@H](O)[C@H](O)[C@@H]6O)C(C)(C)[C@@H]5CC[C@]43C)[C@@H]2C1,4.80,,,> 54.7
CC1(C)CC[C@]2(C(=O)O[C@@H]3O[C@H](CNC(=O)c4ccccc4C(=O)O)[C@@H](O)[C@H](O)[C@H]3O)CC[C@]3(C)C(=CC[C@@H]4[C@@]5(C)CC[C@H](O[C@@H]6O[C@H](CO)[C@H](O)[C@H](O)[C@H]6O)C(C)(C)[C@@H]5CC[C@]43C)[C@@H]2C1,5.19,4.84,2.2,> 54.7
CC1(C)CC[C@]2(C(=O)O[C@@H]3O[C@H](CNC(=O)c4ccccc4C(=O)O)[C@@H](O)[C@H](O)[C@H]3O)CC[C@]3(C)C(=CC[C@@H]4[C@@]5(C)CC[C@H](O[C@@H]6OC[C@H](O)[C@H](O)[C@H]6O)C(C)(C)[C@@H]5CC[C@]43C)[C@@H]2C1,5.25,4.91,2.2,> 54.7
C[C@@H]1O[C@@H](O[C@H]2CC[C@]3(C)[C@H]4CC=C5[C@@H]6CC(C)(C)CC[C@]6(C(=O)O[C@@H]6O[C@H](CNC(=O)c7ccccc7C(=O)O)[C@@H](O)[C@H](O)[C@H]6O)CC[C@@]5(C)[C@]4(C)CC[C@H]3C2(C)C)[C@H](O)[C@H](O)[C@H]1O,4.58,,,> 54.7
CC1(C)CC[C@]2(C(=O)O[C@@H]3O[C@H](CNC(=O)c4ccccc4C(=O)O)[C@@H](O)[C@H](O)[C@H]3O)CC[C@]3(C)C(=CC[C@@H]4[C@@]5(C)CC[C@H](O[C@@H]6O[C@H](CO)[C@@H](O)[C@H](O)[C@H]6O)C(C)(C)[C@@H]5CC[C@]43C)[C@@H]2C1,4.76,4.52,1.8,> 54.7
CC1(C)CC[C@]2(C(=O)O[C@@H]3O[C@H](CNC(=O)c4ccccc4C(=O)O)[C@@H](O)[C@H](O)[C@H]3O)CC[C@]3(C)C(=CC[C@@H]4[C@@]5(C)CC[C@H](O)C(C)(C)[C@@H]5CC[C@]43C)[C@@H]2C1,4.69,4.61,1.2,54.7
